Measurements as given in the EternaBench riboswitch data.

System: MS2 coat protein
Assay: apparent Kd, MS2 coat protein; higher = weaker binding; RNA-MaP array; FMN 200 µM where present
How it was run: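 Stalled E. coli RNA polymerase transcribed each design on Illumina sequencing-chip clusters. The clusters were titrated with SNAP-549-labelled MS2 coat protein, starting at 0.7 or 1.5 nM and doubling up to 3 µM, first without ligand and then with constant ligand, in 100 mM Tris-HCl pH 7.5, 80 mM KCl, 4 mM MgCl2, BSA, DTT, yeast tRNA and Tween-20. Green signal was normalised to red-channel RNA signal and to the control-cluster median Fmax. The apparent Kd is the median of filtered binding-curve fits made for each cluster.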

[1] = designed as: OFF switch for flavin mononucleotide, no ligand
[2] = ligand present: flavin mononucleotide, designed as: OFF switch for flavin mononucleotide
[3] = designed as: ON switch for flavin mononucleotide, no ligand
[4] = ligand present: flavin mononucleotide, designed as: ON switch for flavin mononucleotide

Sequence | apparent Kd [1] | apparent Kd [2] | apparent Kd [3] | apparent Kd [4]
AACGAGGCAGGAUAUACAUGAGGAUCACCCAUGUGCUUGCAUGGCGUGGGAAGUCAACGUAGAAGGGCCAUGCC | 75.7 nM | 89.4 nM |  | 
AACGCGUCAGGAUAUGCCAUAAAUUACCUAGUACGACCAUAGCAGAAGGGACAUGAGGAUCACCCAUGUGGGUA | 92 nM | 67.6 nM |  | 
AACUAAGAAUUAAUGGUGACUGACAGAAGGCAAUAGAAUGAGACCGACAUGAGGAUCACCCAUGUUGAGGAUAUGUCUUGCUAC | 6.59 nM | 7.2 nM |  | 
AACUAGCUAGGAUAUACAUGAGGAUCACCCAUGUAAAAAAAAAAAAAAAAAUUUUUAUGUAGAAGGAGCUAGUA | 34 nM | 41.2 nM |  | 
AACUCACAUGAGGAUCACCCAUGUGAGGAUAUAUAAAUAUAUAUGUUAUUGUAUGUUUGUAGAAGGCGCGUGAU | 38.6 nM | 43.1 nM |  | 
AACUCGUCAGGAUAUGCGCGCAGUUGCUGCGCUUCGCCGUUGCAGAAGGGACAUGAGGAUCACCCAUGUAGGUC | 35.8 nM | 43.5 nM |  | 
AAGAAACAUGAGGAUCACCCAUGUCACCUCACACGAGGAUAUCUGAAUCGAUUAGAUUACGGAGAAGGCGUGAGAA |  |  | 30.2 nM | 18.3 nM
AAGAAACAUGAGGAUCACCCAUGUGAGGAUAUGAAAAAGAAAAGAAAAGAAAGAAGAAUCAGAAGGCACAAAGG | 30.8 nM | 45.1 nM |  | 
AAGAAACAUGAGGAUCACCCAUGUGAGGAUAUGUAAAAUAAAAUAAAAUAAAUAAUAAACAGAAGGCACAAAGG | 68 nM | 76.5 nM |  | 
AAGAAAUGGGAGUGAUUUGGUUCCGAGGAUAUAGGCAUCGGUACAUGAGGAUCACCCAUGUUCGACUAGAAGGCGGACGGGUCC |  |  | 169 nM | 20.4 nM
AAGAAGUAAGGAUAUGCAUGGCGGGACUUGCGUCGUGGCGUGCAGAAGGUACAUGAGGAUCACCCAUGUAAAGA | 27.2 nM | 15.4 nM |  | 
AAGAAGUCAGGAUAUCCAUGGCGGCACUUGCGUGGUGGCGUGGAGAAGGGACAUGAGGAUCACCCAUGUAAAGA | 51.4 nM | 35.8 nM |  | 
AAGAAGUCAGGAUAUGCUAAAGAAAUAAAAAGAAAGAAAGAACAUGAGGAUCACCCAUGUAGAAGGGACAAGAA | 42.9 nM | 40.6 nM |  | 
AAGAAGUGAGGAUAUCGAAGACAAAAAAAAAAAAAGUCGAACGAGAAGGCACAUGAGGAUCACCCAUGUAAGAA | 30.2 nM | 33.4 nM |  | 
AAGAAGUUAGGAUAUGCAUGGCGGGACUUGCGUCGUGGCGUGCAGAAGGAACAUGAGGAUCACCCAUGUAAAGA | 29.1 nM | 18.3 nM |  | 
AAGAAUAGAAAGAUUAAUAUGAAUACAUGAGGAUCACCCAUGUAGGAUAUCGACGUCAAUGACGUCGAGAAGGACAUAAAUAAU | 9.7 nM | 9.09 nM |  | 
AAGACGUGGGAAGGAUAUCUGGAAUAUCGGUCGAGAGAAGGUCCCUCGACAUGAGGAUCACCCAUGUAACGCGGUCUACCGUGU |  |  | 596 nM | 494 nM
AAGACUAGAGGAUAUACAUGAGGAUCACCCAUGUAACUGUCAGAAAACUGACGGAGAUGUAGAAGGCUAGUCAA | 17.7 nM | 34.7 nM |  | 
AAGAGACAUCAGAAGGGAACCCAAACGCGCGGUUCAGGAUAUGAGAUCUUAUGUAGUUCGACAUGAGGAUCACCCAUGUCCGCG |  |  | 101 nM | 8.22 nM
AAGAUGCGGGUAGGAUAUGGGAAUUAAUAAAGACCAGAAGGACUGGUCACACAACAUGAGGAUCACCCAUGUGUGUGUAGUGAA | 12.4 nM | 10.9 nM |  | 
AAGCGAAAGCUAAAAUAUCUAUCAGAGGAUAUUUAUGAUACAUGAGGAUCACCCAUGUGGCGCUGGGAGAAGGCUGAUAGAUAA |  |  | 12.9 nM | 6.79 nM
AAGCUGCGCCAGAAGGGACCGACAUGAGGAUCACCCAUGUCCACAAGAGUCAGGAUAUGGCGUGGAGGCUCGUUCAAGUCCAGG |  |  | 13.5 nM | 5.73 nM

Sequence | apparent Kd [1] | apparent Kd [2] | apparent Kd [3] | apparent Kd [4]
AAGCUGCGCCAGAAGGGACCGACAUGAGGAUCACCCAUGUCCACAAGAGUCAGGAUAUGGCGUGGAGGCUCGUUUAAGUCCAGG |  |  | 11.1 nM | 5.19 nM
AAGGAAACCACAGGAUAUGGCUAGAAUAUCUAGCCAGAAGGGUGGUCGAAACCAUGUAAAUACAUGAGGAUCACCCAUGUGUCC |  |  | 345 nM | 378 nM
AAGGAUAGAGGAUAUACAUAGAUACAGAUUCAUGUAGAAUUACAUGAGGAUCACCCAUGUAGAAGGCUAUCCUA | 635 nM | 29 nM |  | 
AAGGAUAGAGGAUAUACAUAGAUACAGAUUCAUGUAGUCCUACAUGAGGAUCACCCAUGUAGAAGGCUAUCCUA | 15.6 nM | 83.8 nM |  | 
AAGGAUAGAGGAUAUGCAUAGAUACAGAUUCAUGUAGAACUACAUGAGGAUCACCCAUGUAGAAGGCUAUCCUA | 18.6 nM | 50.8 nM |  | 
AAGGAUCGAGGAUAUACAUAGAUACAGAUACAUGUAGACCUACAUGAGGAUCACCCAUGUAGAAGGCGAUCCUA | 22.4 nM | 54.7 nM |  | 
AAGGCGGCUCAGGCCGAGUUUCGCAGAAGGGCACAUGAGGAUCACCCAUGUACCUGGUCUGAUGUGCAGGAUAUGUGAGUCAGC | 5.6 nM | 10.4 nM |  | 
AAGGGUAGGCAGGAUAUCCAGGUCGACACCGCGGGAGAAGGGCUUACAUGAGGAUCACCCAUGUAGGGUGCGAU | 177 nM | 129 nM |  | 
AAGGUGUUAGGAUAUCGUAGUUUGUGGCAGACGGGAUUUUGCGAGAAGGAACAUGAGGAUCACCCAUGUCGGAU | 28.4 nM | 28.2 nM |  | 
AAGUAGACGGUGAGGAUAUAGGUCGAAUGACCGAUCUAGAAGGCACAUGAGGAUCACCCAUGUGGGUAACGUCG | 17.8 nM | 20.7 nM |  | 
AAGUAGGUAGGAUAUACAUGGAUAUACAUUCAUGUGGACCUACAUGAGGAUCACCCAUGUAGAAGGACCUAAUA | 43.2 nM | 41.6 nM |  | 
AAGUCUGUACGAGGAUAUCAGUUGUAUCUAGAUUCAACAUGAGGAUCACCCAUGUUGCAAUAGGGUGAGAAGGCGUGUGGGCAA |  |  | 101 nM | 25.3 nM
AAGUGCCUGUCGAUGCUCGACAUGAGGAUCACCCAUGUACAGCAGGAUAUGCAGAACUACCUCGUGCAGAAGGGCUGUACCAAU | 97.1 nM | 80.1 nM |  | 
AAGUGUGCCUAGGAUAUGUUCGGCCAAGGUCAUACAGAAGGAGGCACAUGAGGAUCACCCAUGUAGUGUCCAAC | 118 nM | 29.4 nM |  | 
AAUAAACAUGAGGAUCACCCAUGUAAAUGGGCGAUAGGAUAUGCGAAAAUAAAGAAAGAAGCAGAAGGAUCGAAGA |  |  | 846 nM | 509 nM
AAUAAACAUGAGGAUCACCCAUGUCCCACCAGCCAAGGAUAUGGGCCCGCCGCACAGGUACCAGAAGGUGGCUGCC |  |  | 165 nM | 55.7 nM
AAUAAACUCACAGGAUAUAGCAUAGUCGGCGUGAACUUAAUGGCGACUAUGCUAGAAGGGUGACCACAUGAGGAUCACCCAUGU |  |  | 710 nM | 149 nM
AAUAACAGAGGAUAUACUAUUUUAUGUAUUUAUUAUUUUGAACAUGAGGAUCACCCAUGUAGAAGGCUGAAUGA | 26.4 nM | 22 nM |  | 
AAUAACAGAGGAUAUACUAUUUUAUGUGUUUAUUGUUUUGAACAUGAGGAUCACCCAUGUAGAAGGCUGAAUGA | 29.9 nM | 35.8 nM |  | 
AAUAACAGAGGAUAUACUAUUUUAUGUGUUUGUUAUUUUAAACAUGAGGAUCACCCAUGUAGAAGGCUGAAUAA | 24.3 nM | 22.1 nM |  | 
AAUAACAGAGGAUAUACUAUUUUAUGUGUUUGUUAUUUUGAACAUGAGGAUCACCCAUGUAGAAGGCUGAGUAA | 28.8 nM | 28.9 nM |  | 
